Target: Hck^3D V284C (Homo sapiens, UniProt P08631, V276C)
Assay: Inhibitor IC50 determination, fluorescent SFK peptide kinase assay
Assay type: biochemical
Settings: 1 mM ATP
Method in brief: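 Kinase concentrations were set in the linear range by prior titration: Src3D WT or V284C at 7.5 nM, Hck3D WT or V284C at 5 nM. Kinase was incubated 30 min with test compound (30 μM top, 3-fold serial dilutions, 10 points) and 1 mM ATP in HEPES pH 7.5 buffer with MgCl2, EGTA, BSA, vanadate and BME. Then 20 μM pyrene-labelled SFK peptide was added for 2 h. Fluorescence was read at ex 344/em 405 nm, in triplicate.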

Chain of Hck^3D V284C (P08631 81-526 V276C): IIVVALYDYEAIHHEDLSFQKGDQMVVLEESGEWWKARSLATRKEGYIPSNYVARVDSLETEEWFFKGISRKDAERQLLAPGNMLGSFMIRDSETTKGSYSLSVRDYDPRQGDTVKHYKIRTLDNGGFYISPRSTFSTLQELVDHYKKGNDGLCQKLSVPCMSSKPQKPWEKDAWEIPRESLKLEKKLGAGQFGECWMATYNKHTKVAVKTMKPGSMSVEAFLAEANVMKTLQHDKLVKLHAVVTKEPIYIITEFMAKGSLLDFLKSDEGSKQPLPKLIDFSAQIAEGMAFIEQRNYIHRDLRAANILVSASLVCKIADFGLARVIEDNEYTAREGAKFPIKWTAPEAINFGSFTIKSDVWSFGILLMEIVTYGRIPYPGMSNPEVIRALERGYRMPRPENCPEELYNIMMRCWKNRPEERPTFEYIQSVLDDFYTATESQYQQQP

CNC(=O)C(C#N)=Cc1c(C#Cc2cc(NC(=O)c3cccc(C(F)(F)F)c3)ccc2C)c2cncnc2n1CCOC [compound 3, (E)- and (Z)-N-(3-((6-(2-cyano-3-(methylamino)-3-oxoprop-1-en-1-yl)-7-(2-methoxyethyl)-7H-pyrrolo[2,3-d]pyrimidin-5-yl)ethynyl)-4-methylphenyl)-3-(trifluoromethyl)benzamide]
inhibition of Hck V284C (IC50, Figure 4C): potently inhibited

— article PMC6474823 (Molecular cell, 2019)
